Reference: ChEMBL document CHEMBL2321793, “Discovery of a novel broad-spectrum antifungal agent derived from albaconazole” (ACS Med Chem Lett, 2013)
Converted amounts (≈) assume the structure as drawn.

Experiments:
Aspergillus fumigatus [1] = assay: Antifungal activity against Aspergillus fumigatus ASFU7 after 48 hrs by M38 method; format: functional; settings: ASFU7, 48 h
Candida parapsilosis [2] = assay: Antifungal activity against acquired-resistant Candida parapsilosis CAPA2 after 24 hrs by spectrofluorometric analysis; format: functional; settings: Lodderomyces parapsilosis, CAPA2, 24 h
Candida parapsilosis [3] = assay: Antifungal activity against acquired-resistant Candida parapsilosis CAPA1 after 24 hrs by spectrofluorometric analysis; format: functional; settings: Lodderomyces parapsilosis, CAPA1, 24 h
Nakaseomyces glabratus = assay: Antifungal activity against Candida glabrata CAGL2 after 24 hrs by spectrofluorometric analysis; format: functional; settings: CAGL2, 24 h
Pichia kudriavzevii [4] = assay: Antifungal activity against Candida krusei CAKR8 after 24 hrs by spectrofluorometric analysis; format: functional; settings: CAKR8, 24 h
Pichia kudriavzevii [5] = assay: Antifungal activity against Candida krusei CAKR7 after 24 hrs by spectrofluorometric analysis; format: functional; settings: CAKR7, 24 h
Candida albicans [6] = assay: Antifungal activity against fluconazole-resistant Candida albicans DSY292 after 24 hrs by spectrofluorometric analysis; format: functional; settings: DSY292, 24 h
Candida albicans [7] = assay: Antifungal activity against fluconazole-susceptible Candida albicans CAAL97 after 24 hrs by spectrofluorometric analysis; format: functional; settings: CAAL97, 24 h
Candida albicans [8] = assay: Antifungal activity against fluconazole-susceptible Candida albicans CAAL93 after 24 hrs by spectrofluorometric analysis; format: functional; settings: CAAL93, 24 h
Candida albicans [9] = assay: Antifungal activity against fluconazole-resistant Candida albicans DSY735 after 24 hrs by spectrofluorometric analysis; format: functional; settings: DSY735, 24 h
Candida albicans [10] = assay: Antifungal activity against fluconazole-susceptible Candida albicans CAAL93 infected in Swiss mouse assessed as host survival at 15 mg/kg, po qd for 5 days measured after 13 days; format: functional
Method in brief: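 Transiently neutropenic Swiss mice were infected intravenously with C. albicans CAAL93 blastoconidia. Oral dosing began 1 h post-infection at 15 mg/kg body weight, in 5% DMSO, once daily for 5 consecutive days. Controls received 100 μL 0.9% saline with 5% DMSO. The read-out was survival rate on day 13 after infection, compared by log-rank test.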

[11] = target: T1, Lanosterol 14-alpha demethylase (Candida albicans (strain SC5314 / ATCC MYA-2876) (Yeast), UniProt P10613); assay: Inhibition of CYP51 in fluconazole-susceptible Candida albicans CAAL93 assessed as ergosterol level after 2 hrs
T1 sequence (P10613 whole entry): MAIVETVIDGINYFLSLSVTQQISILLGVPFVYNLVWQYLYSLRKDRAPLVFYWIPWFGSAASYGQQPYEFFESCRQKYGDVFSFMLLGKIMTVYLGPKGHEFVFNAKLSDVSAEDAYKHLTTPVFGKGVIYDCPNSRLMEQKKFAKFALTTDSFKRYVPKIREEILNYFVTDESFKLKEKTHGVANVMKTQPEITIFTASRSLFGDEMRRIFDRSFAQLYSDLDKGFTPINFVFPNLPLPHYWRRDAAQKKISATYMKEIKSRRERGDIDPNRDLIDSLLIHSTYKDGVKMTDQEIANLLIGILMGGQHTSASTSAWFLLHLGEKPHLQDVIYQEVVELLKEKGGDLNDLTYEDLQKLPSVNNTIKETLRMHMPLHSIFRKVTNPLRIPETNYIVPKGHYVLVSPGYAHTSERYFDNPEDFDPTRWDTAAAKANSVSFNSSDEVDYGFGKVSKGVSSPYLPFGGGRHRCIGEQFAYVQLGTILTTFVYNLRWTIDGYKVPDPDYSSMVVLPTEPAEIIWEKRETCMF

[12] = target: T1, Lanosterol 14-alpha demethylase; assay: Inhibition of CYP51 in fluconazole-susceptible Candida albicans CAAL93 assessed as ergosterol level at 22 ng/mL after 2 hrs; set-up: scale not given: the % may be the effect or the level left
[13] = target: T1, Lanosterol 14-alpha demethylase; assay: Inhibition of CYP51 in fluconazole-susceptible Candida albicans CAAL93 assessed as ergosterol level at 4.5 ng/mL after 2 hrs; set-up: scale not given: the % may be the effect or the level left
[14] = target: T1, Lanosterol 14-alpha demethylase; assay: Inhibition of CYP51 in fluconazole-susceptible Candida albicans CAAL93 assessed as 14-methyl-3,6-diol level at 22 ng/mL after 2 hrs; set-up: scale not given: the % may be the effect or the level left
[15] = target: T1, Lanosterol 14-alpha demethylase; assay: Inhibition of CYP51 in fluconazole-susceptible Candida albicans CAAL93 assessed as 14-methylepisterol level at 22 ng/mL after 2 hrs; set-up: scale not given: the % may be the effect or the level left
[16] = target: T1, Lanosterol 14-alpha demethylase; assay: Inhibition of CYP51 in fluconazole-susceptible Candida albicans CAAL93 assessed as 14-methylepisterol level at 4.5 ng/mL after 2 hrs; set-up: scale not given: the % may be the effect or the level left
[17] = target: T1, Lanosterol 14-alpha demethylase; assay: Inhibition of CYP51 in fluconazole-susceptible Candida albicans CAAL93 assessed as 14-methyfecosterol level at 22 ng/mL after 2 hrs; set-up: scale not given: the % may be the effect or the level left
[18] = target: T1, Lanosterol 14-alpha demethylase; assay: Inhibition of CYP51 in fluconazole-susceptible Candida albicans CAAL93 assessed as 14-methyfecosterol level at 4.5 ng/mL after 2 hrs; set-up: scale not given: the % may be the effect or the level left
[19] = target: T1, Lanosterol 14-alpha demethylase; assay: Inhibition of CYP51 in fluconazole-susceptible Candida albicans CAAL93 assessed as episterol level at 4.5 ng/mL after 2 hrs; set-up: scale not given: the % may be the effect or the level left
[20] = target: T1, Lanosterol 14-alpha demethylase; assay: Inhibition of CYP51 in fluconazole-susceptible Candida albicans CAAL93 assessed as zymosterol level at 4.5 ng/mL after 2 hrs; set-up: scale not given: the % may be the effect or the level left
[21] = target: T1, Lanosterol 14-alpha demethylase; assay: Inhibition of CYP51 in fluconazole-susceptible Candida albicans CAAL93 assessed as eburicol level at 22 ng/mL after 2 hrs; set-up: scale not given: the % may be the effect or the level left
[22] = target: T1, Lanosterol 14-alpha demethylase; assay: Inhibition of CYP51 in fluconazole-susceptible Candida albicans CAAL93 assessed as eburicol level at 4.5 ng/mL after 2 hrs; set-up: scale not given: the % may be the effect or the level left
[23] = target: T1, Lanosterol 14-alpha demethylase; assay: Inhibition of CYP51 in fluconazole-susceptible Candida albicans CAAL93 assessed as lanosterol level at 22 ng/mL after 2 hrs; set-up: scale not given: the % may be the effect or the level left
[24] = target: T1, Lanosterol 14-alpha demethylase; assay: Inhibition of CYP51 in fluconazole-susceptible Candida albicans CAAL93 assessed as lanosterol level at 4.5 ng/mL after 2 hrs; set-up: scale not given: the % may be the effect or the level left
[25] = Antifungal activity against Rhizomucor pusillus RHPU1 after 48 hrs by broth microdilution test; format: functional
[26] = Antifungal activity against Scedosporium sp. SCSP1 after 48 hrs by broth microdilution test; format: functional
Aspergillus fumigatus [27] = assay: Antifungal activity against Aspergillus fumigatus ASFU23 after 48 hrs by M38 method; format: functional; settings: ASFU23, 48 h
Aspergillus fumigatus [28] = assay: Antifungal activity against Aspergillus fumigatus ASFU19 after 48 hrs by M38 method; format: functional; settings: ASFU19, 48 h
Aspergillus fumigatus [29] = assay: Antifungal activity against Aspergillus fumigatus ASFU20 after 48 hrs by M38 method; format: functional; settings: ASFU20, 48 h
Aspergillus fumigatus [30] = assay: Antifungal activity against Aspergillus fumigatus ASFU17 after 48 hrs by M38 method; format: functional; settings: ASFU17, 48 h
Aspergillus fumigatus [31] = assay: Antifungal activity against Aspergillus fumigatus ASFU13 after 48 hrs by M38 method; format: functional; settings: ASFU13, 48 h
Rhizomucor miehei = assay: Antifungal activity against Rhizomucor miehei RHMI1 after 48 hrs by broth microdilution test

| SMILES | MIC (Aspergillus fumigatus [1]) [µg/mL] | MIC (Candida parapsilosis [2]) [µg/mL] | MIC (Candida parapsilosis [3]) [µg/mL] | MIC (Nakaseomyces glabratus) [µg/mL] | MIC (Pichia kudriavzevii [4]) [µg/mL] | MIC (Pichia kudriavzevii [5]) [µg/mL] | MIC (Candida albicans [6]) [µg/mL] | MIC (Candida albicans [7]) [µg/mL] | MIC (Candida albicans [8]) [µg/mL] | MIC (Candida albicans [9]) [µg/mL] | MIC [25] [µg/mL] | MIC [26] [µg/mL] | MIC (Aspergillus fumigatus [27]) [µg/mL] | MIC (Aspergillus fumigatus [28]) [µg/mL] | MIC (Aspergillus fumigatus [29]) [µg/mL] | MIC (Aspergillus fumigatus [30]) [µg/mL] | MIC (Aspergillus fumigatus [31]) [µg/mL] | MIC (Rhizomucor miehei) [µg/mL] | other results |
| --- | --- | --- | --- | --- | --- | --- | --- | --- | --- | --- | --- | --- | --- | --- | --- | --- | --- | --- | --- |
| C[C@@H](n1cnc2ccc3ncsc3c2c1=O)[C@](O)(Cn1cncn1)c1ccc(F)cc1F | > 43 | < 0.001 | 0.006 (≈ 0.0132 µM) | 0.095 (≈ 0.209 µM) | 2.5 (≈ 5.5 µM) | 5 (≈ 11 µM) | 5 (≈ 11 µM) | < 0.001 | 0.003 (≈ 0.0066 µM) | 1.43 (≈ 3.15 µM) | – | – | – | – | – | – | – | – | – |
| C[C@@H](n1cnc2cc3scnc3cc2c1=O)[C@](O)(Cn1cncn1)c1ccc(F)cc1F | 0.28 (≈ 0.616 µM) | 0.127 (≈ 0.279 µM) | 0.013 (≈ 0.0286 µM) | 0.068 (≈ 0.15 µM) | < 0.005 | 0.182 (≈ 0.4 µM) | 0.94 (≈ 2.07 µM) | < 0.001 | 0.011 (≈ 0.0242 µM) | 0.118 (≈ 0.26 µM) | 1 (≈ 2.2 µM) | 1 (≈ 2.2 µM) | 0.27 (≈ 0.594 µM) | 2.1 (≈ 4.62 µM) | 4.5 (≈ 9.9 µM) | 2.2 (≈ 4.84 µM) | 3.1 (≈ 6.82 µM) | 2 (≈ 4.4 µM) | survival at 15 mg/kg (Candida albicans [10]): 75%; inhibition (INH) [11]: Dose-dependent effect; Activity [12]: 5.4%; Activity [13]: 51.1%; Activity [14]: 5.4%; Activity [15]: 15.7%; Activity [16]: 5.9%; Activity [17]: 11.4%; Activity [18]: 3.8%; Activity [19]: 2.9%; Activity [20]: 2%; Activity [21]: 20.4%; Activity [22]: 4.4%; Activity [23]: 41.6%; Activity [24]: 29.9% |
| C[C@@H](n1cnc2cc(Cl)ccc2c1=O)[C@](O)(Cn1cncn1)c1ccc(F)cc1F [ALBACONAZOLE] | 0.23 (≈ 0.533 µM) | 0.011 (≈ 0.0255 µM) | 0.018 (≈ 0.0417 µM) | 0.065 (≈ 0.151 µM) | 0.005 (≈ 0.0116 µM) | 0.022 (≈ 0.0509 µM) | < 0.043 | < 0.001 | 0.003 (≈ 0.00695 µM) | 0.063 (≈ 0.146 µM) | 0.5 (≈ 1.16 µM) | 0.5 (≈ 1.16 µM) | 0.22 (≈ 0.509 µM) | 2 (≈ 4.63 µM) | 1.2 (≈ 2.78 µM) | 2.1 (≈ 4.86 µM) | 1.1 (≈ 2.55 µM) | 1 (≈ 2.32 µM) | – |
| OC(Cn1cncn1)(Cn1cncn1)c1ccc(F)cc1F [FLUCONAZOLE] | – | > 30 | > 30 | 7.7 (≈ 25.1 µM) | 12.9 (≈ 42.1 µM) | > 30 | 21 (≈ 68.6 µM) | 0.018 (≈ 0.0588 µM) | 0.062 (≈ 0.202 µM) | 11 (≈ 35.9 µM) | – | – | – | – | – | – | – | – | – |
| CCC(C)n1ncn(-c2ccc(N3CCN(c4ccc(OCC5COC(Cn6cncn6)(c6ccc(Cl)cc6Cl)O5)cc4)CC3)cc2)c1=O (centres undefined) [ITRACONAZOLE] | 0.42 (≈ 0.595 µM) | – | – | – | – | – | – | – | – | – | – | – | > 71 | > 71 | > 71 | > 71 | > 71 | – | – |
| C[C@@H](c1ncncc1F)[C@](O)(Cn1cncn1)c1ccc(F)cc1F [VORICONAZOLE] | 0.15 (≈ 0.429 µM) | 0.905 (≈ 2.59 µM) | 0.925 (≈ 2.65 µM) | 0.061 (≈ 0.175 µM) | < 0.003 | 0.549 (≈ 1.57 µM) | 1.1 (≈ 3.15 µM) | < 0.003 | 0.005 (≈ 0.0143 µM) | 0.101 (≈ 0.289 µM) | 2 (≈ 5.73 µM) | 0.125 (≈ 0.358 µM) | 0.18 (≈ 0.515 µM) | 3 (≈ 8.59 µM) | < 0.35 | 0.25 (≈ 0.716 µM) | < 0.35 | 8 (≈ 22.9 µM) | – |
